The source made the active and inactive calls. The calls are words filed in the database; no cut-off is given here. Peptide text beside a SMILES is read from it. * marks the point of attachment. Dansyl = CN(C)c1cccc2c(S(=O)(=O)*)cccc12
What was measured:
[1] = biological target: Protein farnesyltransferase subunit beta (Homo sapiens) (UniProt P49356); assay: Activity at FTase assessed as formation of farnesylated peptide after 60 mins by HPLC
Summary of the method: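 Peptide (3 μM) with 9 μM FPP and recombinant mammalian FTase (0.05 μM), incubated 60 min. HPLC scored conversion to farnesylated peptide: complete; nearly complete; 25% to 50%; less than 25%; no product.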

[2] = biological target: Protein farnesyltransferase subunit beta (Homo sapiens) (UniProt P49356); assay: Ratio of kcat to km for FTase in presence of farnesyl diphosphate
Summary of the method: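 Steady-state kinetics at saturating FPP (10 μM), 0.2-10 μM dansyl peptide, 20-100 nM FTase (at least 5-fold below peptide). Buffer: 50 mM HEPPSO pH 7.8, 5 mM TCEP, 5 mM MgCl2, 25 °C. Peptide preincubated 20 min in buffer, then FTase and FPP added. Fluorescence (ex 340, em 520 nm) followed over time and converted to kcat/KM.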

[3] = biological target: Protein farnesyltransferase subunit beta (Homo sapiens) (UniProt P49356); assay: Substrate activity for FTase assessed as increase in fluorescence by spectrofluorimetry in presence of farnesyl diphosphate relative to DnGCVLS; set-up: concentration or dose not given beside the values

Protein farnesyltransferase subunit beta (Homo sapiens), sequence (P49356 whole entry): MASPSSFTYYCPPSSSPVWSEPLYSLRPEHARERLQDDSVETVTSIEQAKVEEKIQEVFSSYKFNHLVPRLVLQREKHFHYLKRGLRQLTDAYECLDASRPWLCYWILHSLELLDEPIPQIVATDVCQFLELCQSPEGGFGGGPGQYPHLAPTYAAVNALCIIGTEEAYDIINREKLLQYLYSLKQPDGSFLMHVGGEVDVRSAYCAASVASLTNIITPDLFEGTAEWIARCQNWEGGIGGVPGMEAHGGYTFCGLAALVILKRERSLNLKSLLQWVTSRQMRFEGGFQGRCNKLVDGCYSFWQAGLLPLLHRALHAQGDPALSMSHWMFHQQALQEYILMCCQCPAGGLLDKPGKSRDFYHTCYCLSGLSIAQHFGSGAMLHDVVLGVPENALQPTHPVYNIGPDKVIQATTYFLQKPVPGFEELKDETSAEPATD

| Compound | Activity [1] | Ratio [2] [mM⁻¹ s⁻¹] | Activity [3] [%] |
| --- | --- | --- | --- |
| CC[C@H](C)[C@H](NC(=O)[C@H](C)NC(=O)[C@H](CS)NC(=O)CNS(=O)(=O)c1cccc2c(N(C)C)cccc12)C(=O)N[C@@H](CC(C)C)C(=O)O (Dansyl-GCAIL-OH) | Active | 27 | 71 |
| CC(C)C[C@H](NC(=O)[C@@H](NC(=O)[C@H](CS)NC(=O)[C@H](CS)NC(=O)CNS(=O)(=O)c1cccc2c(N(C)C)cccc12)C(C)C)C(=O)O (Dansyl-GCCVL-OH) | Active | 7 | 11 |
| CC[C@H](C)[C@H](NC(=O)[C@H](CC(C)C)NC(=O)[C@H](CS)NC(=O)CNS(=O)(=O)c1cccc2c(N(C)C)cccc12)C(=O)N[C@@H](CC(C)C)C(=O)O (Dansyl-GCLIL-OH) | Active | – | < 5 |
| CC[C@H](C)[C@H](NC(=O)[C@H](CC(N)=O)NC(=O)[C@H](CS)NC(=O)CNS(=O)(=O)c1cccc2c(N(C)C)cccc12)C(=O)N[C@@H](CC(C)C)C(=O)O (Dansyl-GCNIL-OH) | Active | 12 | 22 |
| CC(C)C[C@H](NC(=O)[C@@H]1CCCN1C(=O)[C@H](CC(N)=O)NC(=O)[C@H](CS)NC(=O)CNS(=O)(=O)c1cccc2c(N(C)C)cccc12)C(=O)O (Dansyl-GCNPL-OH) | inactive | – | 0 |
| CC(C)C[C@H](NC(=O)[C@H](CC(C)C)NC(=O)[C@H](CCC(N)=O)NC(=O)[C@H](CS)NC(=O)CNS(=O)(=O)c1cccc2c(N(C)C)cccc12)C(=O)O (Dansyl-GCQLL-OH) | < 25% | – | 0 |
| CC(C)C[C@H](NC(=O)[C@H](Cc1ccccc1)NC(=O)[C@H](CO)NC(=O)[C@H](CS)NC(=O)CNS(=O)(=O)c1cccc2c(N(C)C)cccc12)C(=O)O (Dansyl-GCSFL-OH) | inactive | – | 0 |
| CC(C)C[C@H](NC(=O)[C@H](CC(C)C)NC(=O)[C@H](CO)NC(=O)[C@H](CS)NC(=O)CNS(=O)(=O)c1cccc2c(N(C)C)cccc12)C(=O)O (Dansyl-GCSLL-OH) | < 25% | – | 0 |
| CC(C)C[C@H](NC(=O)[C@@H](NC(=O)[C@H](CO)NC(=O)[C@H](CS)NC(=O)CNS(=O)(=O)c1cccc2c(N(C)C)cccc12)[C@@H](C)O)C(=O)O (Dansyl-GCSTL-OH) | inactive | – | 0 |
| CC(C)C[C@H](NC(=O)[C@H](C)NC(=O)[C@@H](NC(=O)[C@H](CS)NC(=O)CNS(=O)(=O)c1cccc2c(N(C)C)cccc12)[C@@H](C)O)C(=O)O (Dansyl-GCTAL-OH) | inactive | – | 0 |
| CC[C@H](C)[C@H](NC(=O)[C@@H](NC(=O)[C@H](CS)NC(=O)CNS(=O)(=O)c1cccc2c(N(C)C)cccc12)[C@@H](C)O)C(=O)N[C@@H](CC(C)C)C(=O)O (Dansyl-GCTIL-OH) | Active | 33 | 45 |
| CC(C)C[C@H](NC(=O)CNC(=O)[C@@H](NC(=O)[C@H](CS)NC(=O)CNS(=O)(=O)c1cccc2c(N(C)C)cccc12)C(C)C)C(=O)O (Dansyl-GCVGL-OH) | inactive | – | 0 |

Further lines, results first:

| Activity [1] | Ratio [2] [mM⁻¹ s⁻¹] | Activity [3] [%] | Compound |
| --- | --- | --- | --- |
| Active | 23 | 61 | CC[C@H](C)[C@H](NC(=O)[C@H](CS)NC(=O)[C@H](CS)NC(=O)CNS(=O)(=O)c1cccc2c(N(C)C)cccc12)C(=O)N[C@@H](CC(C)C)C(=O)O (Dansyl-GCCIL-OH) |
| Active | 43 | 101 | CC[C@H](C)[C@H](NC(=O)[C@H](CS)NC(=O)CNS(=O)(=O)c1cccc2c(N(C)C)cccc12)C(=O)N[C@H](C(=O)N[C@@H](CC(C)C)C(=O)O)[C@@H](C)CC (Dansyl-GCIIL-OH) |
| Active | 8 | 15 | CC[C@H](C)[C@H](NC(=O)[C@H](CS)NC(=O)CNS(=O)(=O)c1cccc2c(N(C)C)cccc12)C(=O)N[C@@H](CC(C)C)C(=O)N[C@@H](CC(C)C)C(=O)O (Dansyl-GCILL-OH) |
| inactive | – | 0 | CC(C)C[C@H](NC(=O)CNC(=O)[C@H](CC(C)C)NC(=O)[C@H](CS)NC(=O)CNS(=O)(=O)c1cccc2c(N(C)C)cccc12)C(=O)O (Dansyl-GCLGL-OH) |
| Active | 8.1 | 9 | CSCC[C@H](NC(=O)[C@H](CC(C)C)NC(=O)[C@H](CS)NC(=O)CNS(=O)(=O)c1cccc2c(N(C)C)cccc12)C(=O)N[C@@H](CC(C)C)C(=O)O (Dansyl-GCLML-OH) |
| < 25% | – | 0 | CC(C)C[C@H](NC(=O)[C@H](CCC(N)=O)NC(=O)[C@H](CC(C)C)NC(=O)[C@H](CS)NC(=O)CNS(=O)(=O)c1cccc2c(N(C)C)cccc12)C(=O)O (Dansyl-GCLQL-OH) |
| inactive | – | 0 | CSCC[C@H](NC(=O)[C@H](CS)NC(=O)CNS(=O)(=O)c1cccc2c(N(C)C)cccc12)C(=O)N[C@@H](CCC(=O)O)C(=O)N[C@@H](CC(C)C)C(=O)O (Dansyl-GCMEL-OH) |
| inactive | – | 0 | CC(C)C[C@H](NC(=O)[C@H](CC(N)=O)NC(=O)[C@H](CCC(N)=O)NC(=O)[C@H](CS)NC(=O)CNS(=O)(=O)c1cccc2c(N(C)C)cccc12)C(=O)O (Dansyl-GCQNL-OH) |
| Active | 5 | 18 | CC[C@H](C)[C@H](NC(=O)[C@H](CO)NC(=O)[C@H](CS)NC(=O)CNS(=O)(=O)c1cccc2c(N(C)C)cccc12)C(=O)N[C@@H](CC(C)C)C(=O)O (Dansyl-GCSIL-OH) |
| inactive | – | 0 | CC(C)C[C@H](NC(=O)[C@H](CCC(N)=O)NC(=O)[C@H](CO)NC(=O)[C@H](CS)NC(=O)CNS(=O)(=O)c1cccc2c(N(C)C)cccc12)C(=O)O (Dansyl-GCSQL-OH) |
| Active | 47 | 52 | CC[C@H](C)[C@H](NC(=O)[C@@H](NC(=O)[C@H](CS)NC(=O)CNS(=O)(=O)c1cccc2c(N(C)C)cccc12)C(C)C)C(=O)N[C@@H](CC(C)C)C(=O)O (Dansyl-GCVIL-OH) |

Source: ChEMBL document CHEMBL1153232, “Synthesis and screening of a CaaL peptide library versus FTase reveals a surprising number of substrates” (Bioorg Med Chem Lett, 2010)
